In ChEMBL document CHEMBL3112535, “Undesired versus designed enzymatic cleavage of linkers for liver targeting” (Bioorg Med Chem Lett, 2014):

Legend:
[1] = molecular target: T1, Liver carboxylesterase 1 (Homo sapiens, UniProt P23141); assay: Metabolic stability of the compound in human liver microsomes assessed as carboxylesterase-1-mediated hydrolysis by measuring intrinsic clearance at 1 uM in absence of NADPH; type: ADME
T1 sequence (P23141 whole entry): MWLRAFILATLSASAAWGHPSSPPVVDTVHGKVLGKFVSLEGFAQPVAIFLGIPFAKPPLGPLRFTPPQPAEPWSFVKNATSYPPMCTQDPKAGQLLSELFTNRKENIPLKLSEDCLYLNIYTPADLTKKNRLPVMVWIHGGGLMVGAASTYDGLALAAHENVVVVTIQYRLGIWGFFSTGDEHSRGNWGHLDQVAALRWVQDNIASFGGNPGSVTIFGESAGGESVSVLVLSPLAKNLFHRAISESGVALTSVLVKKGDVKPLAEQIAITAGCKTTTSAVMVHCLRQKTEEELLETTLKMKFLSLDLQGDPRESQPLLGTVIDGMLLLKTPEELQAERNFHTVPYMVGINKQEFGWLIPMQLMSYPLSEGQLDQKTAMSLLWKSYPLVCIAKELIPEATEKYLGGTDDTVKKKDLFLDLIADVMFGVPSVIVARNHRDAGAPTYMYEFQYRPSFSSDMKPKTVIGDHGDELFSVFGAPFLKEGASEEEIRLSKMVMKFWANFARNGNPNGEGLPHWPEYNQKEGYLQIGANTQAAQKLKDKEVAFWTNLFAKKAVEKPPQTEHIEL
Summary of the method: (§1)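 Pooled mixed-gender human liver (N = 50) or intestinal (N = 6) microsomes at 0.5 or 0.76 mg/mL final, in 100 mM potassium phosphate pH 7.4, prewarmed 5 min at 37 °C. Substrate 1 µM, n = 2, final DMSO 0.025% and acetonitrile 0.98%. Aliquots taken over 0–60 min into acetonitrile with terfenadine internal standard. Parent loss by LC–MS/MS. CLint = 0.693·(mL incubation)/(t1/2·protein concentration).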

[2] = molecular target: T1, Liver carboxylesterase 1; assay: (§2) Metabolic stability of the compound in human liver microsomes assessed as carboxylesterase-1-mediated hydrolysis by measuring half life in absence of NADPH; type: ADME; conditions: microsomes; summary of the method: as §1
[3] = molecular target: T2, Cocaine esterase (Homo sapiens, UniProt O00748); assay: (§3) Metabolic stability of the compound in human intestinal microsomes assessed as carboxylesterase-2-mediated hydrolysis by measuring half life in absence of NADPH; type: ADME, Intestine; conditions: microsomes; summary of the method: as §1
T2 sequence (O00748 whole entry): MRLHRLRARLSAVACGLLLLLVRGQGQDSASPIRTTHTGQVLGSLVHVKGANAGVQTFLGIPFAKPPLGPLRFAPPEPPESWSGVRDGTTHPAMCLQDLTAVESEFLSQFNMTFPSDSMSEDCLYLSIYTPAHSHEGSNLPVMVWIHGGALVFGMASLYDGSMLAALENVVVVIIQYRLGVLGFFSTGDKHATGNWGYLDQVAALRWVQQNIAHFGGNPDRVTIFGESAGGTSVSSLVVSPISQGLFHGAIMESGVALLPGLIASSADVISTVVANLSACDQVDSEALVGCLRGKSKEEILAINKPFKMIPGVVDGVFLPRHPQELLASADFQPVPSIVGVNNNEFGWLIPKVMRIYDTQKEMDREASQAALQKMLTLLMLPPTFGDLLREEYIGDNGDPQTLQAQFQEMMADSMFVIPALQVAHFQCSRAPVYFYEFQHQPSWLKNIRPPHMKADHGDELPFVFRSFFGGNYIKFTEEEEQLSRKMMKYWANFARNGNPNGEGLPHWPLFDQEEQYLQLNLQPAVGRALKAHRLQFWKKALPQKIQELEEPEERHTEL

[4] = molecular target: T2, Cocaine esterase; assay: Metabolic stability of the compound in human intestinal microsomes assessed as carboxylesterase-2-mediated hydrolysis by measuring intrinsic clearance at 1 uM in absence of NADPH; type: ADME, Intestine; summary of the method: as §1
[5] = molecular target: T1, Liver carboxylesterase 1; assay: Metabolic stability of the compound assessed as recombinant carboxylesterase-1 (unknown origin)-mediated hydrolysis after 60 mins; type: ADME; conditions: 1 h
Summary of the method: (§4)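 Metabolite identification. Substrate at 10 µM final (DMSO stock diluted in acetonitrile) incubated 1 h at 37 °C, pH 7.4, n = 1, with one of: recombinant CE-1 bactosomes, recombinant CE-2 bactosomes, control E. coli cytosol, or human liver or intestinal microsomes. Quench in acetonitrile, centrifuge, dry supernatant under nitrogen, reconstitute in mobile phase. Metabolite formation read by LC–MS/MS.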

[6] = molecular target: T2, Cocaine esterase; assay: Metabolic stability of the compound assessed as recombinant carboxylesterase-2 (unknown origin)-mediated hydrolysis after 60 mins; type: ADME; conditions: 1 h; summary of the method: as §4
[7] = molecular target: T3, carboxylesterase-1 (Homo sapiens, UniProt P23141); assay: as §2; type: ADME; conditions: liver microsomes; summary of the method: as §1
T3 sequence (P23141 whole entry): T1 sequence (P23141 whole entry)

[8] = molecular target: T4, carboxylesterase-2 (Homo sapiens, UniProt O00748); assay: as §3; type: ADME, Intestine; conditions: intestinal microsomes; summary of the method: as §1
T4 sequence (O00748 whole entry): T2 sequence (O00748 whole entry)

SMILES | CLint [1] [µL/min/mg] | t1/2 [2] [min] | t1/2 [3] [min] | CL [4] [µL/min/mg] | Stability [5] | Stability [6] | half-life [7] [min] | half-life [8] [min]
C#CCC(CCCNC(=O)OC)C(=O)Oc1ccc(Oc2ccc(CN(Cc3ccccc3)c3cccc(NS(C)(=O)=O)c3C)cc2)cc1 (centres undefined) | 550 | 2.5 | 0.84 | 1700 |  |  |  | 
COC(=O)NCCCC(C)(C)C(=O)Oc1ccc(Oc2ccc(CN(Cc3ccccc3)c3cccc(NS(C)(=O)=O)c3C)cc2)cc1 | 240 | 5.7 | 1.4 | 1000 |  |  |  | 
C#CCC(CCCNC(=O)OC)C(=O)OCCOc1ccc(Oc2ccc(CN(Cc3ccccc3)c3cccc(NS(C)(=O)=O)c3C)cc2)cc1 (centres undefined) | 770 | 1.8 | 0.73 | 1900 | Stable | Unstable |  | 
COC(=O)NCCCC(Cc1ccccc1)C(=O)Oc1ccc(Oc2ccc(CN(Cc3ccccc3)c3cccc(NS(C)(=O)=O)c3C)cc2)cc1 (centres undefined) | 73 | 19 | 9.9 | 140 |  |  |  | 
COC(=O)NCCCC(C)(Cc1ccccc1)C(=O)Oc1ccc(Oc2ccc(CN(Cc3ccccc3)c3cccc(NS(C)(=O)=O)c3C)cc2)cc1 (centres undefined) | 19 | 73 | 32 | 43 | Stable | Unstable |  | 
COC(=O)NCCCC(Cc1cn(Cc2ccccc2)nn1)C(=O)OCCOc1ccc(Oc2ccc(CN(Cc3ccccc3)c3cccc(NS(C)(=O)=O)c3C)cc2)cc1 (centres undefined) | 170 | 5.3 | 3.8 | 240 | Stable | Unstable |  | 
COC(=O)NCCCC(Cc1cn(Cc2ccccc2)nn1)C(=O)Oc1ccc(Oc2ccc(CN(Cc3ccccc3)c3cccc(NS(C)(=O)=O)c3C)cc2)cc1 (centres undefined) | 140 | 6.7 | 1.9 | 480 | Stable | Unstable |  | 
COC(=O)NCCCC(C)C(=O)Oc1ccc(Oc2ccc(CN(Cc3ccccc3)c3cccc(NS(C)(=O)=O)c3C)cc2)cc1 (centres undefined) | 1000 | 1.3 | 0.53 | 2600 |  |  |  | 
COC(=O)NCCCC(CC(C)C)C(=O)Oc1ccc(Oc2ccc(CN(Cc3ccccc3)c3cccc(NS(C)(=O)=O)c3C)cc2)cc1 (centres undefined) | 82 |  |  | 220 |  |  | 17 | 6.3
